Assay results from different studies.
Lines come from different studies, so protocols differ.
Target: SNF-related serine/threonine-protein kinase (SNRK, Homo sapiens, UniProt Q9NRH2)
Sequence (Q9NRH2 1-765, as in one of the studies): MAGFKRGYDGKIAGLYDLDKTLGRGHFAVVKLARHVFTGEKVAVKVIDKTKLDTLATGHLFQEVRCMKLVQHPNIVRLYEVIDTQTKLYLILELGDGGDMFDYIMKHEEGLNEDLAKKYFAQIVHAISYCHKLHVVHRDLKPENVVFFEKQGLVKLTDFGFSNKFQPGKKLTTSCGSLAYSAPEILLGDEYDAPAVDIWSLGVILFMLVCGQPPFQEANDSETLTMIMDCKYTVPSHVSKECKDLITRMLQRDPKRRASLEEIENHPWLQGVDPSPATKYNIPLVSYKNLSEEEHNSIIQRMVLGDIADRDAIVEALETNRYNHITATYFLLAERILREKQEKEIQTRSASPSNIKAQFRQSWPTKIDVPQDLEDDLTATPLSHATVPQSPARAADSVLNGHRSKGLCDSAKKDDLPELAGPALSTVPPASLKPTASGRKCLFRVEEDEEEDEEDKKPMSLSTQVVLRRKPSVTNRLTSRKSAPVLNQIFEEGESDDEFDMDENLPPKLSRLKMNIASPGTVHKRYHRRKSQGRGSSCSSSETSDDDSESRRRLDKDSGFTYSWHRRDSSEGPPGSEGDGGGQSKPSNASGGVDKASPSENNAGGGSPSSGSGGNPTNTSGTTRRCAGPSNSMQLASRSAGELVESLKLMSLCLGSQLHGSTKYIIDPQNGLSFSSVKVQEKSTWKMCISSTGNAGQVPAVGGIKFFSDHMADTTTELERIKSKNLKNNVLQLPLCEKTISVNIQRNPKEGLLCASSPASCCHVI

SMILES	assay	conditions	remaining binding [%]
CN(c1ccnc(CNc2nc(Nc3ccc4c(c3)CC(=O)N4)ncc2C(F)(F)F)n1)S(C)(=O)=O	cell-free assay, competition with immobilised ligand	1 µM	85
Cc1cnn2ncc(-c3ccnc(N(C)C)n3)c2c1	binding	1 µM	79
Cc1noc([C@H]2C[C@@H](c3ccc(C(F)(F)F)cc3)CN(C(=O)N3CCS(=O)(=O)C3)C2)n1	cell-free assay, competition with immobilised ligand	1 µM	100
COc1ncc2cc3ccccc3nc2c1C#N	cell-free assay, competition with immobilised ligand	5 µM	100
O=C(NCCCN1CCOCC1)c1ccc(Nc2ncc(Cl)c(-c3ccc(Cl)s3)n2)cc1	binding, competition with immobilised ligand	1 µM	100
COc1ccc2c(c1)O[C@H](c1ccc(OC)c(OC)c1)C[C@@H]2NC(=O)C1(c2ccc3c(c2)OC(F)(F)O3)CC1	cell-free assay, competition with immobilised ligand	1 µM	92
CN(CCCC(F)(F)F)c1nccc(-c2cnn3ncccc23)n1	binding	1 µM	100
CS(=O)(=O)NCC[C@H](NC(=O)c1cncc2c1cnn2-c1ccc(F)cc1)c1ccnc(S(C)(=O)=O)c1	cell-free assay, competition with immobilised ligand	1 µM	100
O=C(c1ccc(Nc2nccc(-c3cc4ccccc4s3)n2)cc1)N1CCC(N2CCCC2)CC1	binding, competition with immobilised ligand	1 µM	100
N[C@@H]1CCN(c2nccc(-c3cnn4ncccc34)n2)C1	binding	1 µM	100
CC(=O)N1CCC(c2ccc(C(=O)NC3=NCCN3)cc2C(F)(F)F)CC1	cell-free assay, competition with immobilised ligand	1 µM	98
CNC(=O)[C@@H]1CC[C@@H](n2c(-c3ccc4cnccc4c3)nc3ccc(C(=O)NCc4cccc(C(N)=O)c4)cc32)C1	binding, competition with immobilised ligand	1 µM	100
CCN1CCN(Cc2ccc(C(=O)Nc3ccc(C)c(Oc4ccc5c(c4)CC(=O)N5)c3)cc2C(F)(F)F)CC1	binding, competition with immobilised ligand	1 µM	98
CN(C)c1ncc(F)c(-c2cnn3ncccc23)n1	binding	1 µM	100
O=c1nc(-c2ccccn2)sc2ccccc12	binding, competition with immobilised ligand	1 µM	100
C[C@H]1CCN(c2nccc(-c3cnn4ncccc34)n2)C1	binding	1 µM	81
O=C(c1ccc(Nc2ncc(Cl)c(-c3cc4ccccc4s3)n2)cc1)N1CCC(N2CCCC2)CC1	binding, competition with immobilised ligand	1 µM	87
COc1ccnn2ncc(-c3ccnc(N(C)C)n3)c12	binding	1 µM	93
C[C@H](c1ccnc(Nc2nc3ccc(-c4cc(N(C)C)ncn4)cc3[nH]2)c1)N1CCN(C(=O)CC(F)(F)F)CC1	cell-free assay, competition with immobilised ligand	0.1 µM	100
FC(F)(F)Oc1cccc(-c2cnc3ccc(-c4ccncc4)nn23)c1	binding, competition with immobilised ligand	5 µM	71
COc1cnc(Nc2cccc(S(N)(=O)=O)c2)nc1N1CCN(c2ccccc2)CC1	binding, competition with immobilised ligand	1 µM	88
O=C(Nc1c[nH]nc1C(=O)NC1CCNCC1)c1cc(F)cc(F)c1	binding, competition with immobilised ligand	1 µM	97
